This note sets out measurements from ChEMBL document CHEMBL3868588, “Emestrins: Anti-Cryptococcus Epipolythiodioxopiperazines from Podospora australis” (J Nat Prod, 2016).

Experiment [1] concerns Candida albicans. As to the kind of experiment: Antifungal activity against Candida albicans ATCC 10231 measured after 24 hrs by resazurin-staining based serial dilution method. To be noted: ATCC 10231, 24 h. Format: functional. The essentials: (§1)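 Serial dilution per NCCLS guidance in 96-well plates with YM test medium (1% maltose extract, 0.2% yeast extract, 0.4% agar). Compounds in DMSO, diluted in growth medium; amphotericin B positive control. Incubated at 25 °C; C. albicans ATCC 10231 read at 24 h, C. neoformans H99 at 48 h. Visual end point, OD and PrestoBlue resazurin viability; MIC = lowest concentration giving 100% inhibition versus untreated control.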
(In general: Alamar Blue is a resazurin reagent that responds to reducing activity.)

Experiment [2] deals with Cryptococcus neoformans. Description: Antifungal activity against Cryptococcus neoformans H99 after 48 hrs by resazurin-staining based serial dilution method. Format: functional. To be noted: var grubii H99 . An outline of the steps:
as §1

The nature of experiment [3]: Antiproliferative activity against human DU145 cells. Format: functional, cell-based. To be noted: DU-145.

As usually defined, the MIC is the least concentration at which growth counts as inhibited. Higher therefore signals a less susceptible organism. As usually defined, the pIC50 is the negative decadic logarithm of the IC50, by convention in mol/L. A high value points to a low IC50.

pIC50: −log10 of the molar value. Converted amounts (≈) assume the structure as drawn.

As to `COc1ccc2cc1Oc1cc(ccc1OC)[C@H](O)[C@]13SSS[C@@]4(C(=O)N1C)[C@H](O)C1=COC=C[C@H](OC2=O)[C@H]1N4C3=O`, the MIC in experiment [1] was over 25.6 µg/mL; in experiment [2] it was 6.4 µg/mL (≈ 9.93 µM).

Regarding `COc1ccc2cc1Oc1cc(ccc1OC)[C@H](O)[C@]13SS[C@@]4(C(=O)N1C)[C@H](O)C1=COC=C[C@H](OC2=O)[C@H]1N4C3=O`, the negative-log IC50 (pIC50) in experiment [3] is 8.03. For the same compound, the figures for the MIC in experiment [1] and in experiment [2] were 6.4 µg/mL (≈ 10.4 µM) and 0.8 µg/mL (≈ 1.31 µM), respectively.

Regarding `COc1ccc2cc1Oc1cc(ccc1OC)C(=O)O[C@H]1C=COC=C3[C@@H](O)[C@]45SS[C@](C2)(C(=O)N4[C@@H]31)N(C)C5=O`, the minimum inhibitory concentration (MIC) is over 25.6 µg/mL in experiment [1] and 1.6 µg/mL (≈ 2.68 µM) in experiment [2].

For the compound `C[C@@H]1[C@H](O)[C@@H](C)/C=C/C=C/C=C/C=C/C=C/C=C/C=C/[C@H](O[C@@H]2O[C@H](C)[C@@H](O)[C@H](N)[C@@H]2O)C[C@@H]2O[C@](O)(C[C@@H](O)C[C@@H](O)[C@H](O)CC[C@@H](O)C[C@@H](O)CC(=O)O[C@H]1C)C[C@H](O)[C@H]2C(=O)O` [AMPHOTERICIN B], the minimal inhibitory concentration (MIC) was 1.6 µg/mL (≈ 1.73 µM) in experiment [1] and 0.8 µg/mL (≈ 0.866 µM) in experiment [2].

In the case of `COc1ccc2cc1Oc1cc(ccc1OC)[C@H](O)[C@]13SSSS[C@@]4(C(=O)N1C)[C@H](O)C1=COC=C[C@H](OC2=O)[C@H]1N4C3=O`, the MIC in experiment [1] was over 25.6 µg/mL; in experiment [2], 25.6 µg/mL (≈ 37.8 µM).
